# Assay results collected from several papers.
# Lines come from different studies, so protocols differ.
# ALPI: Intestinal-type alkaline phosphatase (ALPI, Bos taurus, UniProt P19111)
# NMUR1: Neuromedin-U receptor 1 (NMUR1, Homo sapiens, UniProt Q9HB89)
# Maob: Amine oxidase [flavin-containing] B (Maob, Rattus norvegicus, UniProt P19643)
# JAK2: Tyrosine-protein kinase JAK2 (JAK2, Homo sapiens, UniProt O60674)
# EPHX2: Bifunctional epoxide hydrolase 2 (EPHX2, Homo sapiens, UniProt P34913)
# GRM2: Metabotropic glutamate receptor 2 (GRM2, Homo sapiens, UniProt Q14416)
# RET: Proto-oncogene tyrosine-protein kinase receptor Ret (RET, Homo sapiens, UniProt P07949)
# LCK: Tyrosine-protein kinase Lck (LCK, Homo sapiens, UniProt P06239)
SMILES,target,assay,conditions,IC50
O=C1NC2=C(C(=O)N(Cc3ccc(F)cc3)C2)C(c2ccc(O)cc2)N1 (centres unmarked),ALPI,"enzyme activity, inhibitor, absorbance",,4.76 µM
CC(C)C[C@H](NC(=O)[C@H](Cc1ccccc1)NC(=O)[C@H](Cc1ccc(O)cc1)NC(=O)CNC(=O)[C@H](CCCNC(=N)N)NC(=O)[C@H](CO)NC(=O)[C@H](CCC(N)=O)NC(=O)[C@H](CO)NC(=O)[C@H](C)NC(=O)[C@H](Cc1ccccc1)NC(=O)[C@@H]1CCCN1C(=O)[C@H](CO)NC(=O)[C@H](CCC(N)=O)NC(=O)[C@H](Cc1ccccc1)NC(=O)[C@H](CCC(=O)O)NC(=O)[C@H](CCC(=O)O)NC(=O)[C@H](CC(=O)O)NC(=O)[C@@H](NC(=O)[C@H](CCCNC(=N)N)NC(=O)[C@@H](N)Cc1ccccc1)C(C)C)C(=O)N[C@@H](Cc1ccccc1)C(=O)N[C@@H](CCCNC(=N)N)C(=O)N1CCC[C@H]1C(=O)N[C@@H](CCCNC(=N)N)C(=O)N[C@@H](CC(N)=O)C(N)=O,NMUR1,"ligand displacement, radioligand",cell membranes,0.00011 µM
CC(=NN=C1CS(=O)(=O)N(C)c2ccccc21)c1cc(C)sc1C,Maob,"enzyme activity, inhibitor, fluorescence",,2.61 µM
O=C1NC2=C(C(=O)N(Cc3ccc(F)cc3)C2)C(c2ccccc2O)N1 (centres unmarked),ALPI,"enzyme activity, inhibitor, absorbance",,1.27 µM
O=c1cc(-c2ccc(O)c(-c3c(O)cc(O)c4c(=O)cc(-c5ccc(O)cc5)oc34)c2)oc2cc(O)cc(O)c12,JAK2,"enzyme activity, inhibitor",,5 µM
CC12CC3(C)CC(C)(C1)CC(NC(=O)Nc1ccccc1F)(C2)C3,EPHX2,"enzyme activity, inhibitor, fluorescence",,0.0943 µM
Nc1nc(NCc2ccccc2CO)c2[nH]cnc2n1,"Methylated-DNA--protein-cysteine methyltransferase (MGMT, Homo sapiens, UniProt P16455)","enzyme activity, inhibitor",30 min,> 1000 µM
COc1ccc(-c2cc(C(N)=O)ncc2OCc2cn(C)cn2)c(F)c1,GRM2,"ion flux, antagonist",,0.092 µM
COc1ccc2cc(C=NN=C3CS(=O)(=O)N(C)c4ccccc43)c(Cl)nc2c1,Maob,"enzyme activity, inhibitor, fluorescence",,2.22 µM
COc1ccc(-c2cc(C(N)=O)ncc2OCc2ccncc2)c(F)c1,GRM2,"ion flux, antagonist",,0.033 µM
O=C1NC2=C(C(=O)N(c3nc4ccccc4[nH]3)C2)C(c2ccc(O)cc2)N1 (centres unmarked),ALPI,"enzyme activity, inhibitor, absorbance",,11.3 µM
CCC(CC12CC3CC(CC(C3)C1)C2)NC(=O)Nc1ccccc1F (centres unmarked),EPHX2,"enzyme activity, inhibitor, fluorescence",,0.631 µM
Cc1ccc2nc(Cl)c(C=NN=C3CS(=O)(=O)N(C)c4ccccc43)cc2c1,Maob,"enzyme activity, inhibitor, fluorescence",,1.43 µM
O=c1[nH]c2c(Br)cccc2n1C1CCN(S(=O)(=O)c2ccc(I)cc2)CC1,"N-glycosylase/DNA lyase (OGG1, Homo sapiens, UniProt O15527)","enzyme activity, inhibitor",,14 µM
CC(C)(C)n1nc(-c2ccc3nc(OC4CC4)ccc3c2)c(C(N)=O)c1N,"Mitogen-activated protein kinase kinase kinase 10 (MAP3K10, Homo sapiens, UniProt Q02779)",cell-free assay,,> 10 µM
CNc1nc(C)nc(N[C@H]2CCC[C@@H](C(=O)NCc3ccc(C#N)cc3C(F)(F)F)C2)n1,EPHX2,"enzyme activity, inhibitor",,0.0004 µM
COc1ccc2c(Oc3ccc4c(C(=O)Nc5ccccc5N)cccc4c3)ccnc2c1,RET,"enzyme activity, inhibitor",,> 0.5 µM
COc1ccc(-c2cc(C(N)=O)ncc2OCc2ccc(OC)nc2)c(F)c1,GRM2,"ion flux, antagonist",,0.224 µM
CC(=NN=C1CS(=O)(=O)N(C)c2ccccc21)c1sccc1Br,Maob,"enzyme activity, inhibitor, fluorescence",,3.82 µM
O=C(Cc1cccc(Nc2ncnc3[nH]ccc23)c1)Nc1ccc(F)c(Cl)c1,RET,"enzyme activity, inhibitor, mobility shift",,> 20 µM
O=C1NC2=C(C(=O)N(c3ccc(F)cc3)C2)C(c2ccc(O)cc2)N1 (centres unmarked),ALPI,"enzyme activity, inhibitor, absorbance",,2.5 µM
Nc1ncc2c(n1)-c1c([nH]c3ccc(C#CC4CC4)cc13)CCCC2,"Phosphatidylinositol 5-phosphate 4-kinase type-2 gamma (PIP4K2C, Homo sapiens, UniProt Q8TBX8)","target engagement in cells, BRET",,> 10 µM
Cc1ccc(C(=O)Nc2ccc(Oc3cc4cnn(C)c4cc3-c3cn[nH]c3)c(F)c2)c(=O)n1-c1ccc(F)cc1,RET,"enzyme activity, inhibitor",,0.59 µM
O=C1NC2=C(C(=O)N(c3ccc(F)cc3)C2)C(c2ccccc2O)N1 (centres unmarked),ALPI,"enzyme activity, inhibitor, absorbance",,6.54 µM
CC12CC3CC(C1)CC(NC(=O)Nc1ccccc1F)(C3)C2,EPHX2,"enzyme activity, inhibitor, fluorescence",,0.0015 µM
CC/C(=N\NC(=O)C(C)Nc1ccccc1)c1ccc(O)c(C)c1O (centres unmarked),"Serine/threonine-protein kinase LATS2 (LATS2, Homo sapiens, UniProt Q9NRM7)","enzyme activity, inhibitor",,0.00409 µM
O=C1NC2=C(C(=O)N(Cc3ccccc3)C2)C(c2ccccc2O)N1 (centres unmarked),ALPI,"enzyme activity, inhibitor, absorbance",,7.67 µM
O=C(CCCCCCCCc1ccc(O)cc1)c1c(O)cccc1O,EPHX2,"enzyme activity, inhibitor, fluorescence",,18.6 µM
CC(=NN=C1CS(=O)(=O)N(C)c2ccccc21)c1cc(C)cs1,Maob,"enzyme activity, inhibitor, fluorescence",,3.83 µM
CC1=C(CC(=O)O)c2cc(F)ccc2/C1=C\c1ccc([S+](C)[O-])cc1 (centres unmarked),"Aldo-keto reductase family 1 member B1 (AKR1B1, Homo sapiens, UniProt P15121)","enzyme activity, inhibitor, absorbance",pH 6.2,0.3 µM
CC(=NN=C1CS(=O)(=O)N(C)c2ccccc21)c1cc(Cl)sc1Cl,Maob,"enzyme activity, inhibitor, fluorescence",,2.58 µM
CC(O)C(C)C(=O)N1CCC(NC(=O)Nc2ccc(OC(F)(F)F)c(F)c2)CC1 (centres unmarked),EPHX2,"enzyme activity, inhibitor",,0.0001 µM
COc1ccc(-c2cc(C(N)=O)ncc2OCc2cnc(OC)nc2)c(F)c1,GRM2,"ion flux, antagonist",,0.261 µM
Cc1cnc(-c2ccc(-c3ccc(NC(=O)Nc4c(F)cc(F)cc4F)cc3F)c3c2C(=O)NC3)[nH]1,LCK,"enzyme activity, inhibitor",,0.0007 µM
Oc1c2ccccc2c2c3c(cccc13)N=N2,JAK2,"enzyme activity, inhibitor",,0.736 µM
COc1ccc(-c2cc(C(N)=O)ncc2OCc2ccnc(C)c2)c(F)c1,GRM2,"ion flux, antagonist",,0.059 µM
CC(C)C[C@H](NC(=O)[C@H](Cc1ccccc1)NC(=O)[C@@H](N)Cc1ccc(O)cc1)C(=O)N[C@@H](Cc1ccccc1)C(=O)N[C@@H](CCCNC(=N)N)C(=O)N1CCC[C@H]1C(=O)N[C@@H](CCCNC(=N)N)C(=O)N[C@@H](CC(N)=O)C(N)=O,NMUR1,"ligand displacement, radioligand",cell membranes,0.00066 µM
CNC(=O)c1cc2c(Oc3ccc(NC(=O)C4(C(=O)Nc5ccc(F)cc5)CC4)cc3)ccnc2cc1OC,LCK,"enzyme activity, inhibitor, radiometric",,0.012 µM
